This is an account of results in ChEMBL document CHEMBL5154824, “Design and synthesis of multifunctional microtubule targeting agents endowed with dual pro-apoptotic and anti-autophagic efficacy” (Eur J Med Chem, 2022).

Converted amounts (≈) assume the structure as drawn. The source made the active and inactive calls.

A short description of data set [1]: Mutagenicity in Salmonella typhimurium TA98 in presence of rat liver S9 fraction at 0.3 to 60 uM by AMES test. In kind it is toxicity, subcellular. To be noted: salmonella enterica subsp. enterica serovar typhimurium, s9, 60 µM; dose 0.3-60 µM.
In data set [2] the test system is SCC-4. Description: Induction of autophagy in human SCC-4 cells assessed as increase in LC3-II to LC3-I ratio at 10 uM incubated for 30 mins in presence of EBSS followed by compound addition and measured after 3 hrs by Western blot analysis. In kind it is functional, cell-based. Summed up: (§1)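 SCC4 cells were pre-incubated with or without EBSS for 30 min, then given 10 μM compound, with 10 μM chloroquine as reference, for 3 h. LC3-I/II was assessed by Western blot with GAPDH loading control. The LC3-II/LC3-I ratio came from densitometry, as mean ± SEM of four experiments, with an unpaired one-tailed t-test.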
(In general: A western blot detects proteins with antibodies after separation by electrophoresis.)

The subject of data set [3] is KYSE-520 cell line. Description: Induction of apoptosis in human KYSE520 cells assessed as increase in apoptotic cells at 3 to 10 uM after 72 hrs by Annexin V-FITC/PI staining based flow cytometry method. In kind it is functional, cell-based. To be noted: dose 3-10 µM. The procedure, abridged: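 KYSE-520 cells were treated at 3 and 10 μM for 72 h, then analysed by flow cytometry after Annexin V/PI dual staining.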

A further data set has as its system Ca9-22. The data set can be described thus: Cytotoxicity against human Ca9-22 cells assessed as reduction in cell viability measured after 48 hrs by alamar blue viability assay. Type of data set: functional, cell-based. To be noted: Ca9-22, 48 h. The procedure, abridged:
(§2)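 Oral squamous carcinoma cells were exposed for 48 h to at least 8 increasing concentrations. Viability was read by AlamarBlue. IC50 is the concentration that halves viability, taken as the mean ± SD of at least three independent experiments.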
(In general: The colour change of resazurin is a common sign of viable cells or microbes.)

Data set [4] has as its system SCC-4. Description: Induction of apoptosis in human SCC-4 cells assessed as increase in apoptotic cells at 2 uM after 48 hrs by Annexin V-FITC/PI staining based flow cytometry method. Type of data set: functional, cell-based. Summed up: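 SCC4 cells were treated at 0.5 or 2 μM for 48 h, then stained with Annexin V/PI and analysed by flow cytometry. Data are mean ± SEM of three independent experiments, with an unpaired one-tailed t-test versus vehicle.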
(In general: Flow cytometry measures light scatter and fluorescence of single cells or particles in a stream.)

Data set [5] is described as follows: Mutagenicity in Salmonella typhimurium TA100 in absence of rat liver S9 fraction at 0.3 to 60 uM by AMES test. In kind it is toxicity. To be noted: salmonella enterica subsp. enterica serovar typhimurium, s9, 60 µM; dose 0.3-60 µM.
In data set [6] the target is Nuclear factor NF-kappa-B complex (Homo sapiens) (UniProt Q00653+P19838+Q04206). The data set can be described thus: Inhibition of NF-kappaB phosphorylation in human HL-60 cells at 10 uM measured after 2 hrs by Immunoblotting analysis. Type of data set: cell-based. Summed up:
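HL-60 cells were treated at 10 μM or with DMSO vehicle for 2 h. Phospho-NF-κB and phospho-Erk1/2 were immunoblotted and quantified by densitometry relative to β-tubulin. Data are mean ± SD (n = 2), analysed by one-way ANOVA.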

The subject of data set [7] is HeLa. The data set can be described thus: Induction of autophagy in human HeLa cells assessed as increasing number of autophagosomes at 1 to 10 uM incubated for 3 hrs with HBSS medium by immunofluorescence based laser scanning confocal microscopic analysis. To be noted: dose 1-10 µM. In kind it is functional, cell-based. Summed up:
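HeLa cells were treated in HBSS at 1 or 10 μM, with BafA1 300 nM as reference, for 3 h. After fixation in ice-cold methanol, LC3 and LAMP1 were immunostained. Laser scanning confocal microscopy assessed autophagosome number and LC3/LAMP1 colocalisation.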

In data set [8] the test system is SCC-4. Description: Induction of autophagy in human SCC-4 cells assessed as increase in LC3-II to LC3-I ratio at 10 uM in absence of EBSS measured after 3 hrs by Western blot analysis. In kind it is functional, cell-based. Summed up: as §1
Data set [9] can be described thus: Induction of Pro-apoptosis in human HL-60 cells assessed as increase in apoptotic cells at 10 uM after 48 hrs by Annexin-V/PI-staining based flow cytometry. In kind it is functional.
Data set [10] in a line: Metabolic stability in human liver microsomes assessed as half life by HPLC analysis. Type of data set: ADME, Microsome. Summed up: (§3)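 Compound incubated with human liver microsomes plus an NADPH-generating system. Log % of compound recovered (100% at 0 min) was plotted against incubation time and fitted to a monoexponential decay. Controls were boiled microsomes, or microsomes without NADPH-GS, at 37 °C for 60 min.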

Data set [11] concerns HL-60. Description: Induction of autophagy in human HL-60 cells assessed as increase in p62 protein level at 10 uM […] by Immunoblotting analysis. In kind it is functional, cell-based.
Data set [12] has as its system KYSE-520 cell line. Description: Cytotoxicity against human KYSE520 cells assessed as inhibition of cell growth measured after 72 hrs by alamar blue viability assay. Type of data set: functional, cell-based. To be noted: KYSE-520, 72 h. The procedure, abridged: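 KYSE-520 oesophageal cells were exposed to at least 8 increasing concentrations for 48 h or 72 h. Viability was read out to give IC50, as the mean ± SD of at least three independent experiments.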

Data set [13] is described as follows: Cytotoxicity against human TR146 cells assessed as reduction in cell viability measured after 48 hrs by alamar blue viability assay. To be noted: TR146, 48 h. Type of data set: functional, cell-based. Summed up: as §2
A further data set relates to OE33. Description: Cytotoxicity against human OE33 cells assessed as inhibition of cell growth measured after 72 hrs by MTT assay. Type of data set: functional, cell-based. To be noted: OE33, 72 h. Summed up: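 Oesophageal adenocarcinoma lines were exposed to at least 8 increasing concentrations for 72 h. Viability was measured by MTT. IC50 is the mean ± SD of at least three independent experiments.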

The test system of another data set is Emu-TCL1. Description: Induction of apoptosis in mouse Emu-TCL1 cells model of CLL assessed as mitochondrial membrane depolarization at 10 uM after 48 hrs by TMRM dye based flow cytometric analysis. Type of data set: functional, cell-based. Summed up: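 Splenocytes from Eμ-TCL1 leukaemic mice were treated with 10 μM or DMSO vehicle for 48 h, then TMRM-loaded. Flow cytometry gave the percentage of TMRM-low cells as mean ± SD (n = 3).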

Data set [14] deals with HeLa. The data set can be described thus: Induction of morphological changes in human HeLa cells assessed as golgi complex fragmentation at 10 uM incubated for 3 hrs by phalloidin staining based laser scanning confocal microscopic analysis. Type of data set: functional, cell-based. The procedure, abridged:
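HeLa cells in growth medium were treated at 1 or 10 μM, with BafA1 300 nM as reference, for 3 h. Cells were fixed in 4% PFA, stained with anti-GM130 for the Golgi and AF647-phalloidin for actin, and imaged by laser scanning confocal microscopy.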

The subject of data set [15] is HL-60. Description: Induction of autophagy in human HL-60 cells assessed as increase in LC3-II protein level at 10 uM in presence of chloroquine […] by Immunoblotting analysis. In kind it is functional, cell-based.
Data set [16] can be described thus: Mutagenicity in Salmonella typhimurium TA100 in presence of rat liver S9 fraction at 0.3 to 60 uM by AMES test. In kind it is toxicity, subcellular. To be noted: salmonella enterica subsp. enterica serovar typhimurium, s9, 60 µM; dose 0.3-60 µM.
A short description of data set [17]: Aqueous solubility of the compound in pH 3 measured after 24 hrs by HPLC/DAD/UV analysis. In kind it is physicochemical. To be noted: aqueous solution at pH 3, pH 3. Summed up:
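Solubility in aqueous buffer at pH 3, measured by HPLC after 24 h.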

Data set [18] is described as follows: Metabolic stability in human liver microsomes assessed as apparent decay constant by HPLC analysis. In kind it is ADME, Microsome. The procedure, abridged: as §3
The next data set deals with Tubulin (Homo sapiens) (UniProt P68371+Q9H4B7+P0DPH7+P68366+Q13509+Q71U36+P04350+Q3ZCM7+P07437+P68363+Q9BQE3+Q6PEY2+Q13885+Q9BVA1+Q9BUF5). Description: Binding affinity to microtubule polymerization (unknown origin) assessed as formation of microtubule at 27.5 uM measured for 2 hrs by plate reader method. Type of data set: protein-complex assay. Summed up:
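25 μM tubulin in GAB buffer with compound at 27.5 μM or DMSO vehicle; podophyllotoxin 27.5 μM as destabiliser control. Polymerisation started by raising temperature from 4 to 37 °C at time 0; microtubule formation followed as absorbance increase over time.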

Sequence of Nuclear factor NF-kappa-B complex (Homo sapiens) (P19838 whole entry, looked up): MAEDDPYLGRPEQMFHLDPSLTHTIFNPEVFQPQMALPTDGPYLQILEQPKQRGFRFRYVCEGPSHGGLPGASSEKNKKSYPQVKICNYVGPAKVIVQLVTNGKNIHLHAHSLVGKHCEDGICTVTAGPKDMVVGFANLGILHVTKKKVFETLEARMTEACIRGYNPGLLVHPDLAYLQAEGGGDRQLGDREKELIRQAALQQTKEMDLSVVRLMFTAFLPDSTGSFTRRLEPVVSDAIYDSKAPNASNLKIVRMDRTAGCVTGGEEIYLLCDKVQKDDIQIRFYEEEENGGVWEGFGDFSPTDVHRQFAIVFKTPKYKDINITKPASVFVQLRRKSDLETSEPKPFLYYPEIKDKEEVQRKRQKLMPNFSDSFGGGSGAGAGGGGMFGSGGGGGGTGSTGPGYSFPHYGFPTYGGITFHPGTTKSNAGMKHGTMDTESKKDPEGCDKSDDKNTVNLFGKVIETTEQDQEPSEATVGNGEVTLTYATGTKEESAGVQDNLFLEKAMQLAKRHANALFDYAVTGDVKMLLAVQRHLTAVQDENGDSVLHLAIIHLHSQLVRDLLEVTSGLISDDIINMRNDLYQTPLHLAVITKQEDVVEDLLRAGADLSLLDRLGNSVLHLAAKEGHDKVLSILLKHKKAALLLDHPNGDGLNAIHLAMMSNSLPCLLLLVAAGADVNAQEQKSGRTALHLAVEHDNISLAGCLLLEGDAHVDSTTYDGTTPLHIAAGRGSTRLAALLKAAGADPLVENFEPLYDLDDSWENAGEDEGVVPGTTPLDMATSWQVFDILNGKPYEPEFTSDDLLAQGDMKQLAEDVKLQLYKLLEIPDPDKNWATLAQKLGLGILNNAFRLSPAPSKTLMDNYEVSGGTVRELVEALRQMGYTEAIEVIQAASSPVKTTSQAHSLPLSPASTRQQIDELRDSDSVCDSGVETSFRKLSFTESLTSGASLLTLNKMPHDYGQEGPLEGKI
Sequence of Nuclear factor NF-kappa-B complex (Homo sapiens) (Q00653 whole entry, looked up): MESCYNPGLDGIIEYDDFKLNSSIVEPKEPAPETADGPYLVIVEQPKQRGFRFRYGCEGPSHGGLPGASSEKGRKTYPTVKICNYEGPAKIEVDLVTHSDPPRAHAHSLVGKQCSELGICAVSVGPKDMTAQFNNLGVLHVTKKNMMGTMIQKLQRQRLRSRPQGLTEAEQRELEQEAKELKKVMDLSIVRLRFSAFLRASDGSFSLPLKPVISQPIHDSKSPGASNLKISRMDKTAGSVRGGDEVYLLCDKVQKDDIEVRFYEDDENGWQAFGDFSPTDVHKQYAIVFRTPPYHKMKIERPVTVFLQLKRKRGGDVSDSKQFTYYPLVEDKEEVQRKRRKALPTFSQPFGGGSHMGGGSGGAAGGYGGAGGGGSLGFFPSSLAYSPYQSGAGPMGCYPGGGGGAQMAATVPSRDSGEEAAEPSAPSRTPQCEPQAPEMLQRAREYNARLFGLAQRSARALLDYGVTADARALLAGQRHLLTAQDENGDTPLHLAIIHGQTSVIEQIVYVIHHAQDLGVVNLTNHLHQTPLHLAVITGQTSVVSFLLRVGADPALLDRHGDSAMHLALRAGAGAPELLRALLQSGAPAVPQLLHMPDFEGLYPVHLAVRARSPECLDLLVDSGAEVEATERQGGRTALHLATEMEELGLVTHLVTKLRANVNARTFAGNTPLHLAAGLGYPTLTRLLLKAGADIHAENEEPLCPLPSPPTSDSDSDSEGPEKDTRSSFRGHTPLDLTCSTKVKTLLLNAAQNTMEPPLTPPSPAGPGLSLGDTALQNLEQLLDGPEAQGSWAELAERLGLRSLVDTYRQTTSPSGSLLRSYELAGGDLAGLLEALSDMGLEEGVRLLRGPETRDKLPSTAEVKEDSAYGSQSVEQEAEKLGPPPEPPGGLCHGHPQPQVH
Sequence of Nuclear factor NF-kappa-B complex (Homo sapiens) (Q04206 whole entry, looked up): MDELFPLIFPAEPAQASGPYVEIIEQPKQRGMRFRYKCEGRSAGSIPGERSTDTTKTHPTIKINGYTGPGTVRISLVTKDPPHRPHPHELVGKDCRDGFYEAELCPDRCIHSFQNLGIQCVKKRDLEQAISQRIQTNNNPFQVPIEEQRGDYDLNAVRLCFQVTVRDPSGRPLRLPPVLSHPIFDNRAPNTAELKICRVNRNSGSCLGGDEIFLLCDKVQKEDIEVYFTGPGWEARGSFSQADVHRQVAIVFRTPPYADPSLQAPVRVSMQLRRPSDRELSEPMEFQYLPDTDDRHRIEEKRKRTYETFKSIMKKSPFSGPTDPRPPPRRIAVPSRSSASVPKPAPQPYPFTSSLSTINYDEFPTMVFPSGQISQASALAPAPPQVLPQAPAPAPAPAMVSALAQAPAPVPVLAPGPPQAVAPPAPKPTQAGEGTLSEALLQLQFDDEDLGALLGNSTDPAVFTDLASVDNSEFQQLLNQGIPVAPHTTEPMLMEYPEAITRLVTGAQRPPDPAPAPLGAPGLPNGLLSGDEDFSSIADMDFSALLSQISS

For orientation: IC50 means the concentration that gives 50% inhibition. Usually half-life stands for the time needed for the level to fall by half in the phase considered. In general, solubility refers to how much of the substance goes into solution per volume. Read a low solubility as little dissolved substance. For the compound `O=C(OC1=C(c2cccc3ncccc23)Oc2cc3ccccc3cc2-n2cccc21)C1CCNCC1`, the Activity result in [1] is reported as “Non-Toxic”; in data set [5] it was “Non-Toxic”; in [9], “>=70%”; in data set [16], “Non-Toxic”. Moreover, the result in the data set on SCC-4 [2], with KYSE-520 cell line [3], in the data set on SCC-4 [4], in the data set with HeLa [7], in the data set with SCC-4 [8] and with HL-60 [11] was Active. Moreover, the outcome with Emu-TCL1, in the data set with HeLa [14], with HL-60 [15] and on Tubulin (Homo sapiens) was Active. Further, the half-maximal inhibitory concentration (IC50) with Ca9-22 is 2000 nM; with KYSE-520 cell line [12], 890 nM; in data set [13] it was 4500 nM; in the data set with OE33, 1930 nM. Also, the inhibition result in data set [6] is “Active”. For the same compound, in data set [10], the half-life is 1.52 h. The compound also gave a solubility at 24 h in [17] of 271 µM (≈ 132 µg/mL). Further, the k el in data set [18] is 0.000127 s⁻¹.

On to `CN1CCN(C(=O)OC2=C(c3cccc4ncccc34)Oc3cc4ccccc4cc3-n3cccc32)CC1`, for which the Activity result is given as “Non-Toxic” in data set [1], “Non-Toxic” in data set [5], “>=70%” in data set [9] and “Non-Toxic” in [16]. The result with SCC-4 [2], in the data set with KYSE-520 cell line [3], with SCC-4 [4], in the data set on HeLa [7], with SCC-4 [8] and in the data set on HL-60 [11] was Active. For the same compound, the outcome in the data set on Emu-TCL1, with HeLa [14], in the data set with HL-60 [15] and at Tubulin (Homo sapiens) was Active. Further, the half-maximal inhibitory concentration (IC50) with Ca9-22 came to 130 nM; in the data set on KYSE-520 cell line [12], 1680 nM; in data set [13] it was 880 nM; in the data set on OE33, 400 nM. Also, the inhibition entry in data set [6] was “Active”. Besides, the half-life in data set [10] worked out at 0.513 h. In data set [17], the solubility at 24 h is 204 µM (≈ 103 µg/mL). Besides, in data set [18], the k el was 0.000367 s⁻¹.
